These results are taken from ChEMBL document CHEMBL4257465, “Strigolactones: a plant phytohormone as novel anti-inflammatory agents” (Medchemcomm, 2018).

Assay [1] concerns RAW264.7. Description: Antiinflammatory activity in LPS-induced mouse RAW264.7 cells assessed as TNFalpha levels at 1.25 uM pretreated for 2 hrs followed by LPS stimulation and measured after 24 hrs by ELISA (reference value: 9653.7 +/- 377.3 pg/ml). The format is functional. In a few lines: (§1)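 RAW264.7 murine macrophages (DMEM, 10% serum, 37 °C, 5% CO2) seeded at 5 × 10^5 cells per well, pretreated 2 h with compound at 10, 5, 2.5 or 1.25 μM (DMSO 0.1% v/v), then LPS (E. coli 0127:B8) 100 ng mL−1 added. Supernatant TNF-α or IL-6 read by mouse ELISA kit after 6, 12 and 24 h. Mean ± SD, n = 3, three independent experiments.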

For assay [2], the system named is RAW264.7. In words: Antiinflammatory activity in LPS-induced mouse RAW264.7 cells assessed as TNFalpha levels at 5 uM pretreated for 2 hrs followed by LPS stimulation and measured after 12 hrs by ELISA (reference value: 5313.7 +/- 420.9 pg/ml). The format is functional. In a few lines: as §1
In general terms: ELISA stands for enzyme-linked immunosorbent assay.

For assay [3], the system named is RAW264.7. Description: Antiinflammatory activity in LPS-induced mouse RAW264.7 cells assessed as TNFalpha levels at 1.25 uM pretreated for 2 hrs followed by LPS stimulation and measured after 6 hrs by ELISA (reference value: 4377.1 +/- 318.6 pg/ml). It is filed as functional. In a few lines: as §1
In assay [4] the test system is Danio rerio. Description: In-vivo antiinflammatory activity in 4 days post fertilized zebrafish larvae harboring coronilla-eGFP/Lyc-dsRed assessed as reduction in neutrophil recruitment to wounded tail at 5 to 20 uM measured after 3 to 6 hrs by fluorescence microscopic analysis. It is filed as functional, organism-based. In a few lines: (§2)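 Double transgenic neutrophil/macrophage reporter larvae (Coronilla-eGFP/Lyc-dsRed), 4 dpf, tail-cut. […] Neutrophils and macrophages gathering at the wound imaged by fluorescence microscopy at 3 and 6 h. 6–8 larvae per group. Uncut larvae serve as blank, untreated cut larvae as control.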

Assay [5] deals with RAW264.7. Description: Antiinflammatory activity in LPS-induced mouse RAW264.7 cells assessed as IL-6 levels at 2.5 uM pretreated for 2 hrs followed by LPS stimulation and measured after 12 hrs by ELISA (reference value: 1394 +/- 62.6 pg/ml). The format is functional. In a few lines: as §1
Assay [6] deals with RAW264.7. In words: Antiinflammatory activity in LPS-induced mouse RAW264.7 cells assessed as IL-6 levels at 10 uM pretreated for 2 hrs followed by LPS stimulation and measured after 12 hrs by ELISA (reference value: 1394 +/- 62.6 pg/ml). The format is functional. In a few lines:
as §1

Assay [7] concerns RAW264.7. In words: Antiinflammatory activity in LPS-induced mouse RAW264.7 cells assessed as IL-6 levels at 5 uM pretreated for 2 hrs followed by LPS stimulation and measured after 6 hrs by ELISA (reference value: 472.3 +/- 25.8 pg/ml). It is filed as functional. In a few lines: as §1
Assay [8] relates to RAW264.7. In words: Antiinflammatory activity in LPS-induced mouse RAW264.7 cells assessed as TNFalpha levels at 10 uM pretreated for 2 hrs followed by LPS stimulation and measured after 6 hrs by ELISA (reference value: 4377.1 +/- 318.6 pg/ml). The format is functional. In a few lines: as §1
Assay [9] deals with RAW264.7. Description: Antiinflammatory activity in LPS-induced mouse RAW264.7 cells assessed as IL-6 levels at 1.25 uM pretreated for 2 hrs followed by LPS stimulation and measured after 12 hrs by ELISA (reference value: 1394 +/- 62.6 pg/ml). The format is functional. In a few lines:
as §1

The test system of assay [10] is Danio rerio. Description: In-vivo antiinflammatory activity in 4 days post fertilized zebrafish larvae harboring coronilla-eGFP/Lyc-dsRed assessed as reduction in macrophage recruitment to wounded tail at 5 to 20 uM measured after 3 to 6 hrs by fluorescence microscopic analysis. It is filed as functional, organism-based. In a few lines:
as §2

Assay [11] deals with Transcription factor p65 (Mus musculus) (UniProt Q04207). Description: Inhibition of LPS-induced NFkappaB p65 phosphorylation in mouse RAW264.7 cells after 4 hrs by Western blot analysis. It is filed as cell-based. In a few lines: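 RAW264.7 cells at 2 × 10^6 per well given fresh medium with compound (10, 5, 2.5, 1.25 μM) plus LPS 500 ng mL−1 for 4 h. Lysed in IP buffer with 1 mM PMSF, protein by BCA. Run on 12.5% SDS-PAGE and blotted. Phospho and total ERK1/2 (Thr202/Tyr204), p38 (Thr180/Tyr182), IκBα (Ser32/36) and NF-κB p65 detected by ECL. Mean ± SD, n = 3.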

For assay [12], the system named is RAW264.7. In words: Antiinflammatory activity in LPS-induced mouse RAW264.7 cells assessed as IL-6 levels at 2.5 uM pretreated for 2 hrs followed by LPS stimulation and measured after 6 hrs by ELISA (reference value: 472.3 +/- 25.8 pg/ml). The format is functional. In a few lines: as §1
Assay [13] relates to RAW264.7. Description: Antiinflammatory activity in LPS-induced mouse RAW264.7 cells assessed as IL-6 levels at 1.25 uM pretreated for 2 hrs followed by LPS stimulation and measured after 24 hrs by ELISA (reference value: 1966.6 +/- 102.3 pg/ml). The format is functional. In a few lines: as §1
Assay [14] has as its system RAW264.7. In words: Antiinflammatory activity in LPS-induced mouse RAW264.7 cells assessed as IL-6 levels at 5 uM pretreated for 2 hrs followed by LPS stimulation and measured after 24 hrs by ELISA (reference value: 1966.6 +/- 102.3 pg/ml). It is filed as functional. In a few lines: as §1

Calls of active or inactive are those of the source. The calls are words filed in the database; no cut-off is given here.

Transcription factor p65 (Mus musculus), sequence (Q04207 whole entry): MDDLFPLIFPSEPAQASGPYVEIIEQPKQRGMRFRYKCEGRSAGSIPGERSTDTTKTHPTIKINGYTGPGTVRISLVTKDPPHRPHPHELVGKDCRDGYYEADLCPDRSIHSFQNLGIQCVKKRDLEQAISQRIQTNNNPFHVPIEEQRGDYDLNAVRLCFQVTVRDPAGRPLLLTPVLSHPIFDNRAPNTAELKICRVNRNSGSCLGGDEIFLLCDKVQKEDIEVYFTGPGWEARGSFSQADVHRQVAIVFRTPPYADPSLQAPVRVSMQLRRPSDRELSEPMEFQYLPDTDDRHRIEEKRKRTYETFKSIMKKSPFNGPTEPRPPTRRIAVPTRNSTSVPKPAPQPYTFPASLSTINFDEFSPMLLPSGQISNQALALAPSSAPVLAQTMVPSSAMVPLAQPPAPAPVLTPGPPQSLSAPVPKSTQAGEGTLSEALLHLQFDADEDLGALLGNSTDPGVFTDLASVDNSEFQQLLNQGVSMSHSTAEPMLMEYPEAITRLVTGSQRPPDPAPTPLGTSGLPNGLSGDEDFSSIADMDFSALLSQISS

Regarding `CC1=C[C@@H](O/C=C2/C(=O)O[C@H]3c4ccccc4C[C@@H]23)OC1=O`, the Activity with RAW264.7 [1] was found to be 9582.9 pg/mL; in the assay on RAW264.7 [2] it was 5079.1 pg/mL; in the assay on RAW264.7 [3] it was 4367.3 pg/mL; in the assay with RAW264.7 [5], 1296 pg/mL; in the assay on RAW264.7 [6], 998.2 pg/mL; in the assay on RAW264.7 [7], 410.3 pg/mL. Moreover, the Activity in the assay on RAW264.7 [8] was 3927.4 pg/mL; with RAW264.7 [9], 1374.3 pg/mL; in the assay with RAW264.7 [12], 447.9 pg/mL; in the assay on RAW264.7 [13], 1936.5 pg/mL; in the assay on RAW264.7 [14] it was 1561.1 pg/mL. In addition, the outcome in the assay with Danio rerio [4] and in the assay with Danio rerio [10] was Active. Further, the inhibition result in assay [11] is “Dose-dependent effect”.

`CC1=C[C@H](O/C=C2/C(=O)O[C@@H]3c4ccccc4C[C@H]23)OC1=O`: the Activity with RAW264.7 [1] worked out at 9565.4 pg/mL; with RAW264.7 [2] it was 5036.1 pg/mL; in the assay with RAW264.7 [3] it was 4388.3 pg/mL; with RAW264.7 [5] it was 1267.7 pg/mL; with RAW264.7 [6], 869 pg/mL; with RAW264.7 [7], 387.1 pg/mL. In addition, the Activity was determined as 3862.3 pg/mL in the assay with RAW264.7 [8]; 1351.9 pg/mL in the assay with RAW264.7 [9]; 433.6 pg/mL in the assay on RAW264.7 [12]; 1892.3 pg/mL with RAW264.7 [13]; 1499.2 pg/mL in the assay on RAW264.7 [14]. The result in the assay with Danio rerio [4] and with Danio rerio [10] was Active. In addition, in [11], the inhibition result was “Dose-dependent effect”.
